Where only a bound is given, the exact number is not on record here.

This is an account of results in ChEMBL document CHEMBL1777774, “A novel, broad-spectrum antitumor compound containing the 1-hydroxycyclohexa-2,5-dien-4-one group: the disclosure of a new antitumor pharmacophore in protoapigenone 1” (Bioorg Med Chem Lett, 2011).

Series [1] concerns H22. As to the kind of experiment: Antitumor activity against mouse H22 tumor-nearing ICR mouse assessed as inhibition of tumor growth at 10 mg/kg, ip for 7 days measured on day 9. It counts as functional. The note with it: route intraperitoneal. Summed up: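 ICR mice given H22 ascites cells from serial passage, 0.2 ml of 1×10^7 cells/ml injected subcutaneously into right flank, 10 mice per group. From day 2, 10 mg/kg/day ip in 10% ethanol (10 ml/kg) for 7 days. Cyclophosphamide 10 mg/kg as reference, vehicle-treated tumor model group. Killed day 9, tumors weighed. Inhibition = (model − treated tumor weight)/model weight × 100%.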

Series [2] relates to MCF7. Briefly: Antitumor activity against human MCF7 cells assessed as cell proliferation after 24 hrs by MTT assay. It counts as functional, cell-based. The note with it: MCF7, 24 h. Summed up:
(§1)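 Cells seeded at 2000 per well in 96-well plates and allowed to adhere. Compounds in DMSO, diluted in culture medium, added at 0.1–100 μM (eight wells per concentration) for 24 h. DMSO vehicle control. MTT 0.5 mg/mL (in PBS) for 4 h, then medium removed and DMSO added, absorbance read at 570 nm. IC50 from concentration vs percent absorbance plot. Mean ± SD, n = 4.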
(In general: Tetrazolium dyes change colour on reduction, which living cells bring about.)

The test system of series [3] is MDA-MB-231. Briefly: Antitumor activity against human MDA-MB-231 cells assessed as cell proliferation after 24 hrs by MTT assay. The format is functional, cell-based. The note with it: MDA-MB-231, 24 h. Summed up: as §1
Series [4] deals with SK-OV-3. Briefly: Antitumor activity against human SKOV3 cells assessed as cell proliferation after 24 hrs by MTT assay. The format is functional, cell-based. The following applies: SK-OV-3, 24 h. An outline of the steps:
as §1

For series [5], the system named is PC-3. As to the kind of experiment: Antitumor activity against human PC3 cells assessed as cell proliferation after 24 hrs by MTT assay. The format is functional, cell-based. The note with it: PC-3, 24 h. An outline of the steps: as §1
For series [6], the system named is HepG2. Briefly: Antitumor activity against human HepG2 cells assessed as cell proliferation after 24 hrs by MTT assay. It counts as functional, cell-based. The following applies: HepG2, 24 h. Summed up:
as §1

The subject of series [7] is PANC-1. As to the kind of experiment: Antitumor activity against human PANC1 cells assessed as cell proliferation after 24 hrs by MTT assay. It counts as functional, cell-based. The note with it: PANC-1, 24 h. Summed up:
as §1

Series [8] has as its system RPMI-8226. As to the kind of experiment: Antitumor activity against human RPMI8226 cells assessed as cell proliferation after 24 hrs by MTT assay. It counts as functional, cell-based. The following applies: RPMI-8226, 24 h. An outline of the steps:
as §1

For series [9], the system named is U-266. As to the kind of experiment: Antitumor activity against human U266 cells assessed as cell proliferation after 24 hrs by MTT assay. It counts as functional, cell-based. The following applies: U-266, 24 h. An outline of the steps: as §1
For series [10], the system named is HEK293. As to the kind of experiment: Cytotoxicity against human HEK293 cells assessed as cell proliferation after 24 hrs by MTT assay. It counts as cell-based. The following applies: HEK293, 24 h. An outline of the steps:
as §1

Series [11] concerns PBMC. Briefly: Cytotoxicity against human PBMC assessed as cell proliferation after 24 hrs by MTT assay. It counts as cell-based. Summed up:
as §1

The subject of series [12] is Mus musculus. As to the kind of experiment: Toxicity in […] H22 tumor-nearing ICR mouse assessed as white blood cell count at 10 mg/kg, ip for 7 days measured on day 9 relative to control. The arrangement: dose 10 mg/kg, route intraperitoneal. The note with it: in vivo, 168 h. It counts as organism-based. An outline of the steps:
(§2)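 H22-bearing ICR mice (10 per group, plus a saline-injected normal group) dosed ip at 10 mg/kg/day in 10% ethanol for 7 days from day 2. Vehicle given to controls. On day 9 blood was taken for WBC count, and body weight, thymus and spleen were weighed. Thymus or spleen index = organ weight (mg)/body weight (g).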

Series [13] relates to Mus musculus. As to the kind of experiment: Toxicity in […] H22 tumor-nearing ICR mouse assessed as thymus index at 10 mg/kg, ip for 7 days measured on day 9 relative to control. It counts as organism-based. The arrangement: dose 10 mg/kg, route intraperitoneal. The note with it: in vivo, 168 h. An outline of the steps:
as §2

In series [14] the test system is Mus musculus. As to the kind of experiment: Toxicity in […] H22 tumor-nearing ICR mouse assessed as spleen index at 10 mg/kg, ip for 7 days measured on day 9 relative to control. The format is organism-based. Set-up: dose 10 mg/kg, route intraperitoneal. The note with it: in vivo, 168 h. An outline of the steps: as §2
Series [15] concerns Mus musculus. Briefly: Toxicity in […] H22 tumor-nearing ICR mouse assessed as body weight at 10 mg/kg, ip for 7 days measured on day 9 relative to control. Set-up: dose 10 mg/kg, route intraperitoneal. The following applies: in vivo, 168 h. The format is organism-based. An outline of the steps:
as §2

Series [16] relates to Mus musculus. As to the kind of experiment: Toxicity in […] H22 tumor-nearing ICR mouse assessed as decrease in total nucleated bone marrow cells at 10 mg/kg, ip for 7 days measured on day 9. It counts as organism-based. The arrangement: dose 10 mg/kg, route intraperitoneal; scale not given: the % may be the effect or the level left. The following applies: in vivo, 168 h. Summed up:
(§3)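 H22-bearing ICR mice dosed ip 10 mg/kg/day in 10% ethanol for 7 days from day 2, with vehicle controls. Killed day 9 and femoral marrow flushed. Nucleated cells counted with a Coulter Counter. Granulocytic and erythroid cells per femur counted on May-Grünwald-Giemsa-stained marrow smears.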

The subject of series [17] is Mus musculus. As to the kind of experiment: Toxicity in […] H22 tumor-nearing ICR mouse assessed as decrease in ratio of granulocytic and erythroid cell system at 10 mg/kg, ip for 7 days measured on day 9. It counts as organism-based, Erythrocyte. Set-up: dose 10 mg/kg, route intraperitoneal; scale not given: the % may be the effect or the level left. The note with it: in vivo, 168 h. An outline of the steps:
as §3

As a reminder, the inhibition in vivo is the drop in the measured response relative to a control, in per cent. As to `O=P1(N(CCCl)CCCl)NCCCO1` (stereo not given) [CYCLOPHOSPHAMIDE ANHYDROUS], in series [1], the inhibition in vivo at 10 mg/kg was 41.7%.
The term IC50 denotes the concentration that inhibits the measured activity by half. `O=C1C=CC(O)(c2cc(=O)cco2)C=C1`: the IC50 in series [2] was found to be 0.71 µM; in series [3] it was 0.38 µM; in series [4], 0.64 µM; in series [5], 3.43 µM; in series [6] it was 1.76 µM; in series [7], 3.08 µM. For the same molecule, the IC50 stood at 13.5 µM in series [8], 9.44 µM in [9], 30 µM in series [10] and 49.3 µM in series [11]. Further, in series [1], the inhibition in vivo at 10 mg/kg came out at 34.1%. In addition, the Activity entry in [12], in series [13], in series [14], in series [15], in series [16] and in series [17] was “Non-toxic” throughout.
In the case of `O=C1C=CC(O)(c2cc(=O)c3c(O)cc(O)cc3o2)C=C1` [PROTOAPIGENONE], the IC50 in series [2] came to 5.5 µM; in series [3], 1.7 µM; in series [4], 0.71 µM; in series [5], 6.13 µM; in [6], 7.77 µM; in series [7], 22.1 µM. Further, the IC50 in series [8] came to 3.93 µM; in series [9], 7.66 µM; in series [10], 6.79 µM; in [11], 8.11 µM. Further, in [1], the inhibition in vivo at 10 mg/kg is under 5%. Moreover, the Activity result in series [12] is “Non-toxic”; in series [13], “Non-toxic”; in series [14], “Non-toxic”; in series [15], “Non-toxic”; in [16], 51.52%; in series [17], 36.9%.
